These results are taken from ChEMBL document CHEMBL1154864, “Oblongolides from the endophytic fungus Phomopsis sp. BCC 9789” (J Nat Prod, 2010).

pIC50: −log10 of the molar value. In brackets after ≈: the same amount, converted by molar mass.

The subject of assay [1] is Mycobacterium tuberculosis. Description: Antituberculosis activity against Mycobacterium tuberculosis H37Ra after 4 days by Alamar blue assay. Conditions: 96 h. The assay is classed as functional. In a few lines:
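Microplate resazurin (Alamar Blue) growth-inhibition assay against M. tuberculosis H37Ra; MIC taken as the lowest concentration giving ≥90% growth inhibition.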
On the technique in general: Resazurin is reduced to fluorescent resorufin, in cell work by metabolically active cells.

Another assay has as its system KB. In words: Cytotoxicity against human KB cells by SRB assay. The assay is classed as functional, cell-based. In a few lines:
(§1)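 Colorimetric cytotoxicity assay run on oral human epidermal carcinoma (KB), human breast cancer (BC), human small-cell lung cancer (NCI-H187) and African green monkey kidney fibroblast (Vero) cells. IC50 values are reported in µM.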
For orientation: In SRB staining, fixed cells bind dye roughly in proportion to their protein.

Assay [2] can be described thus: Cytotoxicity against human BC cells by SRB assay. Format: functional, cell-based. The gist of the method:
as §1

In another assay the test system is NCI-H187. Description: Cytotoxicity against human NCI-H187 cells by SRB assay. Format: functional, cell-based. The gist of the method: as §1
The next assay deals with Vero. Description: Cytotoxicity against African green monkey Vero cells by SRB assay. Format: cell-based. The following applies: Chlorocebus sabaeus. The gist of the method: as §1
The next assay deals with Human alphaherpesvirus 1. Description: Antiviral activity against Herpes simplex virus type 1. Format: functional, organism-based. In a few lines:
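HSV-1 antiviral activity read out by a colorimetric method, with IC50 values in µM.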

As a reminder, the MIC is the smallest concentration in the dilution series that meets the test's criterion for growth inhibition. The term pIC50 denotes the negative decadic logarithm of the IC50, by convention in mol/L.

Regarding `C[C@H]1CC[C@H]2[C@@H](C=C[C@@H]3[C@@H](O)O[C@@H](CO)C(=O)[C@@]32C)C1`, in assay [1], the MIC was > 178 µM. Besides, the pIC50 in the assay on KB is < 4.15; in assay [2], < 4.15; in the assay on NCI-H187, < 4.15; with Vero, < 3.75.
Take `Cc1ccc(O)c2c1C[C@@H](C)OC2=O`: the MIC in assay [1] was > 260 µM. For the same molecule, the pIC50 in the assay on KB was < 3.98; in assay [2], < 3.98; in the assay with NCI-H187, < 3.98; with Vero, < 3.59.
In the assay on Human alphaherpesvirus 1, `Nc1nc2c(ncn2COCCO)c(=O)[nH]1` [ACYCLOVIR] showed a pIC50 of 4.89.
`COc1cccc2c1C(=O)c1c(O)c3c(c(O)c1C2=O)C[C@@](O)(C(=O)CO)C[C@@H]3O[C@H]1C[C@H](N)[C@H](O)[C@H](C)O1` [DOXORUBICIN]: the pIC50 in the assay with KB is 6.62; in the assay with NCI-H187, 7.10.
With `Cc1c2ccncc2c(C)c2c1[nH]c1ccccc12` [ELLIPTECINE], the pIC50 with Vero is 5.76.
In turn, `NNC(=O)c1ccncc1` [ISONIAZID] displayed an MIC in assay [1] of 0.36 µM (≈ 0.0494 µg/mL).
For `C[C@H]1CC[C@H]2[C@@H](C=C[C@]3(O)COC(=O)[C@]23C)C1` [OBLONGOLIDE C], the MIC in assay [1] was > 212 µM. For the same molecule, the pIC50 in the assay on KB is < 4.07; in assay [2] it was < 4.07; in the assay on NCI-H187, < 4.07; in the assay with Vero it was < 3.67.
On to `C[C@H]1CC[C@H]2[C@H](C1)[C@@H]1O[C@@H]1[C@@H]1COC(=O)[C@]21C` [OBLONGOLIDE Q], for which the MIC in assay [1] is > 212 µM. Moreover, the pIC50 in the assay on KB is < 4.07; in assay [2], < 4.07; in the assay with NCI-H187, < 4.07; with Vero, < 3.67.
Turning to `C[C@H]1CC[C@H]2[C@@H](C=C[C@@H]3CO[C@](C)(O)C(=O)[C@@]32C)C1` [OBLONGOLIDE T], the MIC in assay [1] was > 189 µM. Besides, the negative logarithm of the IC50 (pIC50) in the assay with KB is < 4.12; in assay [2] it was < 4.12; in the assay with NCI-H187, < 4.12; in the assay on Vero it was < 3.72.
`C[C@H]1CC[C@H]2[C@@H](C=C[C@@H]3COC(=O)[C@@](O)(CO)[C@@]32C)C1` [OBLONGOLIDE W1]: in assay [1], the MIC stood at 178 µM (≈ 49.9 µg/mL). Also, the pIC50 was < 4.15 with KB, < 4.15 in assay [2], < 4.15 with NCI-H187 and < 3.75 in the assay with Vero.
Turning to `C[C@H]1CC[C@H]2[C@@H](C=C[C@@H]3COC(=O)[C@](O)(CO)[C@@]32C)C1` [OBLONGOLIDE W2], the MIC in assay [1] was > 178 µM. Also, the pIC50 in the assay with KB is < 4.15; in assay [2] it was < 4.15; in the assay with NCI-H187, < 4.15; in the assay on Vero it was < 3.75.
Turning to `C[C@H]1CC[C@H]2[C@@H](C=C[C@@H]3CO[C@@](O)(CO)C(=O)[C@@]32C)C1` [OBLONGOLIDE X], the MIC in assay [1] was > 178 µM. Further, the pIC50 was < 4.15 in the assay on KB, < 4.15 in assay [2], < 4.15 in the assay with NCI-H187 and 4.02 in the assay with Vero.
As for `CO[C@]1(C(C)=O)OC[C@H]2C=C[C@H]3C[C@@H](C)CC[C@@H]3[C@]21C` [OBLONGOLIDE Y], the MIC in assay [1] is > 180 µM. The pIC50 was < 4.14 in the assay with KB, 4.32 in assay [2], < 4.14 in the assay with NCI-H187 and < 3.74 with Vero.
As for `CC(=O)[C@@]1(OCCc2ccccc2)OC[C@H]2C=C[C@H]3C[C@@H](C)CC[C@@H]3[C@]21C` [OBLONGOLIDE Z], the MIC in assay [1] is > 136 µM. The pIC50 was 4.43 in the assay on KB, 4.59 in assay [2], 4.49 with NCI-H187 and 4.22 with Vero.
For `C[C@H]1CC[C@H]2[C@@H](C=C[C@@H]3COC(=O)[C@@]32C)C1` [OBLONGOLIDE], in that order: 227 µM (≈ 50 µg/mL), < 4.04, < 4.04, < 4.04 and < 3.64.
